According to ChEMBL document CHEMBL1139399, “Synthesis and biological evaluation of glucuronide prodrugs of the histone deacetylase inhibitor CI-994 for application in selective cancer chemotherapy” (Bioorg Med Chem, 2008):
In brackets after ≈: the same amount, converted by molar mass. Activity calls are given as the source filed them. No cut-off for these calls is given here.

Key:
NCI-H661 [1] = test: Antiproliferative activity against human NCI-H661 cells after 48 hrs; assay type: functional, cell-based
Procedure, shortened: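 NCI-H661 NSCLC cells grown in RPMI 1640 + 10% FCS, 37 °C, 5% CO2; 4 × 10^3 cells/well seeded, grown 24 h, then exposed to compound for 48 h without β-glucuronidase. XTT labeling mixture added, further 4 h at 37 °C, absorbance read at 480 nm. Three experiments in triplicate; standard deviation shown.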

[2] = Aqueous solubility in phosphate buffer at pH 7; assay type: physicochemical
Procedure, shortened: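 Solubility in 0.02 M phosphate buffer, pH 7; sample filtered through 0.45 µm filter, diluted in HPLC phase and quantified by HPLC (UV) against a calibration curve of 0.1–0.025 mg/mL prepared from a DMSO stock diluted in the same buffer.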

[3] = Stability in 0.02M phosphate buffer at pH 7 after 72 hrs; assay type: physicochemical; conditions: pH 7, 72 h
Procedure, shortened: (§1)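 Compounds held in 0.02 M phosphate buffer (pH 2.1 or pH 7 as per line) at 37 °C for 72 h; degradation followed by HPLC with UV detection.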

[4] = Stability in 0.02M phosphate buffer at pH 2.1 after 72 hrs; assay type: physicochemical; conditions: pH 2.1, 72 h; procedure, shortened: as §1
[5] = Stability in cell culture medium in presence of 10% foetal calf serum; assay type: ADME; conditions: cattle
Procedure, shortened: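 Incubation in cell culture medium supplemented with 10% foetal calf serum at 37 °C; solution monitored by HPLC (UV detection) over 72 h.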

NCI-H661 [6] = test: Antiproliferative activity against human NCI-H661 cells after 48 hrs in presence of beta-glucuronidase; assay type: functional, cell-based; conditions: NCI-H661, 48 h
Procedure, shortened: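 NCI-H661 cells in RPMI 1640 + 10% FCS (37 °C, 5% CO2); E. coli β-glucuronidase added to culture medium at 40 U/ml. 4 × 10^3 cells/well plated 24 h before compound, 48 h treatment, then XTT added and 4 h further incubation at 37 °C; absorbance at 480 nm. Three experiments in triplicate, standard deviation shown.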

[7] = target: Histone deacetylase (Homo sapiens) (UniProt Q13547+O15379+Q9UBN7+Q92769+Q9UQL6+Q8WUI4+Q9BY41+Q96DB2+P56524+Q9UKV0+Q969S8); test: Inhibition of HDAC in human NCI-H661 cells assessed as histone H4 acetylation after 6 hrs in presence of beta-glucuronidase by Western blot analysis; assay type: cell-based
Procedure, shortened: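 NCI-H661 cells (5 × 10^5) exposed 6 h with β-glucuronidase (40 U/ml) in medium; compounds at 100 µM, TSA control 100 nM, DMSO 0.1%. Laemmli buffer lysis, sonication, SDS–PAGE; blots probed with rabbit polyclonal anti-acetyl-histone H4 (1/500), α-tubulin loading control (1/2000), HRP secondaries (1/5000), ECL detection.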

Compound | IC50 (NCI-H661 [1]; NCI-H661, 48 h) [µM] | solubility [2] [µg/mL] | Stability [3] | Stability [4] | Stability [5] | IC50 (NCI-H661 [6]) [µM] | Activity (NCI-H661 [1]) | Activity [7]
CC(=O)Nc1ccc(C(=O)Nc2ccccc2N)cc1 [TACEDINALINE] | 20 | 80 (≈ 297 µM) |  |  |  |  |  | 
CC(=O)Nc1ccc(C(=O)Nc2ccccc2NC(=O)O[C@@H]2O[C@H](C(=O)O)[C@@H](O)[C@H](O)[C@H]2O)cc1 |  | 1000 (≈ 2040 µM) | Stable | Stable | Stable | 20 | inactive | Active
CC(=O)Nc1ccc(C(=O)Nc2ccccc2NC(=O)OCc2ccc(O[C@@H]3O[C@H](C(=O)O)[C@@H](O)[C@H](O)[C@H]3O)c([N+](=O)[O-])c2)cc1 |  | 1000 (≈ 1560 µM) | Stable | Stable | Stable | 20 | inactive | Active
